Data: ChEMBL document CHEMBL5331128, “Alicyclic Ring Size Variation of 4-Phenyl-2-naphthoic Acid Derivatives as P2Y14 Receptor Antagonists” (J Med Chem, 2023)
Active and inactive are the calls of the source.

Key:
P2Y purinoceptor 14 = molecular target: T1, P2Y purinoceptor 14 (Mus musculus, UniProt Q9ESG6); assay: Displacement of fluorescent tracer 4-(4-(1-(4-(1-(6-(3-carboxylato-4-(3-iminio-3H-xanthen-9-yl)benzamido)hexyl)-4,5-dihydro-1H-pyrrol-3-yl)butyl)piperidin-1-ium-4-yl)phenyl)-7-(4-(trifluoromethyl)phenyl)-2-naphthoate from mouse P2Y14R stably expressed in human HEK293 cells by flow cytometry; format: cell-based
T1 sequence (Q9ESG6 whole entry): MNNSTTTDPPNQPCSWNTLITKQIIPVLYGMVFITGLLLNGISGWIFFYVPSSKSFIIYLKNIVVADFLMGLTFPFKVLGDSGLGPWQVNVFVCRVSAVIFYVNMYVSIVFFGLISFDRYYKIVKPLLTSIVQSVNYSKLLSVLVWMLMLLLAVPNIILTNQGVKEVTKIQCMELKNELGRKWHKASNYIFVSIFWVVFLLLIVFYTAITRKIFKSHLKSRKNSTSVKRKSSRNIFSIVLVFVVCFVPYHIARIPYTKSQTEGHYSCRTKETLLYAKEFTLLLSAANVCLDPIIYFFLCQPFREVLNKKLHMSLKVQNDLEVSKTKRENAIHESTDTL
Summary of the method: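 Whole-cell competitive binding: CHO cells expressing hP2Y14R (or HEK-293 cells expressing mP2Y14R) incubated with AlexaFluor488-labelled antagonist tracer at 20 nM. […] Ki derived by dividing IC50 by 1.72.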

[1] = molecular target: T2, Muscarinic acetylcholine receptor M5 (Homo sapiens, UniProt P08912); assay: Displacement of […] from human muscarinic M5 receptor assessed as inhibition constant by radioligand displacement assay
T2 sequence (P08912 whole entry): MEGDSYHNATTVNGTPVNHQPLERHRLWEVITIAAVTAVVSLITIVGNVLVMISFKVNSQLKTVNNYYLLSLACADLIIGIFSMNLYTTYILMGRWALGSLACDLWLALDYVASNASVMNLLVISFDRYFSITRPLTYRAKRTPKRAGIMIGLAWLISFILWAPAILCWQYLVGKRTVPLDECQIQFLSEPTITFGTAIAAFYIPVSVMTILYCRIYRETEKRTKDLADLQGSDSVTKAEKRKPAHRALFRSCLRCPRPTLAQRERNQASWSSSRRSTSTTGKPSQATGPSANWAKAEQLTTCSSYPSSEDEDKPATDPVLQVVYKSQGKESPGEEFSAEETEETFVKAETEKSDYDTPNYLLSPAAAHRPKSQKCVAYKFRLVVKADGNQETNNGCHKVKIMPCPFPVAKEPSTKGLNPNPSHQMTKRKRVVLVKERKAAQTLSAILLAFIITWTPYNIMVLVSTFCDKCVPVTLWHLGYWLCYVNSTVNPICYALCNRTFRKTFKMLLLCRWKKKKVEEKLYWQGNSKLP

[2] = Acute toxicity in Wistar rat assessed as morbidity at 1 to 10 mg/kg, ip and measured upto 24 hrs; format: organism-based; conditions: in vivo, dose 1-10 mg/kg
Summary of the method: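 Male Wistar rats; single dose at 1, 3 or 10 mg/kg i.p., or 0.5 mg/kg i.v. Animals were watched for mortality and morbidity over the experimental period, in the course of a plasma pharmacokinetic study.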

[3] = Half life in Wistar rat at 1 mg/kg, ip and measured upto 24 hrs; format: ADME, organism-based; conditions: in vivo
[4] = Half life in Wistar rat at 0.5 mg/kg, iv and measured upto 24 hrs; format: ADME, organism-based; conditions: in vivo
[5] = Cmax in Wistar rat plasma at 3 mg/kg, ip and measured upto 24 hrs; format: ADME, organism-based; set-up: dose 3 mg/kg, time < 24 hrs, route ip
[6] = Stability in simulated intestinal fluid assessed as parent compound remaining after 120 mins; format: ADME; conditions: simulated gi fluid, 2 h
Summary of the method: (§1)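 Incubation in simulated gastric or intestinal fluid; percent parent remaining read at 120 min.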

[7] = Stability in simulated gastric fluid assessed as parent compound remaining after 120 mins; format: ADME; conditions: simulated gi fluid, 2 h; summary of the method: as §1
Cytochrome P450 2C9 = Cytochrome P450 2C9 (Homo sapiens, UniProt P11712); assay: Inhibition of CYP2C9 (unknown origin); format: ADME
Cytochrome P450 2C19 = Cytochrome P450 2C19 (Homo sapiens, UniProt P33261); assay: Inhibition of CYP2C19 (unknown origin); format: ADME
Cytochrome P450 2D6 = Cytochrome P450 2D6 (Homo sapiens, UniProt P10635); assay: Inhibition of CYP2D6 (unknown origin); format: ADME
Cytochrome P450 3A4 = Cytochrome P450 3A4 (Homo sapiens, UniProt P08684); assay: Inhibition of CYP3A4 (unknown origin); format: ADME
[8] = Stability in mouse plasma assessed as parent compound remaining at 1 uM and measured at 120 mins by LC-MS/MS analysis; format: ADME, cell-free; conditions: 2 h
Summary of the method: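 Plasma from human, rat and mouse; percent parent remaining at 120 min.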

[9] = Microsomal stability in human liver microsomes assessed as half life; format: ADME, Microsome
[10] = molecular target: Voltage-gated inwardly rectifying potassium channel KCNH2 (Homo sapiens, UniProt Q12809); assay: Inhibition of human ERG stably expressed in human HEK293 cells incubated for 2 hrs by TAMRA based fuorescence polarization assay; format: toxicity, cell-based
Summary of the method: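 hERG inhibition measured in a fluorescent dye-binding assay.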

HepG2 = assay: Cytotoxicity in human HepG2 cells assessed as reduction in cell viability; format: toxicity, cell-based
[11] = Protein binding in rat plasma assessed as bound fraction; format: ADME, cell-free
Mus musculus [12] = assay: Antiallodynic activity in CCI surgery neuropathic pain Hsd:ICR mouse model assessed as reversal of mechano-allodynia by measuring paw withdrawal threshold at 10 micromol/kg,ip and measured at 0.5 hrs by von frey test; format: functional, organism-based; conditions: dose 10.0 µmol/kg
Summary of the method: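 CCI neuropathic pain in adult male Hsd:ICR (CD-1) mice (20–30 g). Single i.p. injection on day 7 after sciatic nerve constriction, at peak pain. Vehicle 10% (Kolliphor HS 15:DMSO 5:95) in saline, 0.2 mL. Paw withdrawal threshold by von Frey filaments on ipsilateral and contralateral hindpaws. Mean ± SD; two-way ANOVA with Dunnett's test versus day 0 and day 7.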

Mus musculus [13] = assay: Antiallodynic activity in CCI surgery neuropathic pain Hsd:ICR mouse model assessed as reversal of mechano-allodynia by measuring paw withdrawal threshold at 10 micromol/kg,po and measured upto 6 hrs by von frey test; format: functional, organism-based; conditions: dose 10.0 µmol/kg
Summary of the method: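 CCI neuropathic pain in adult male CD-1 mice. Single oral gavage dose of 10 μmol/kg on day 7 post-surgery. Vehicle 5% DMSO + 10% (Kolliphor HS 15:DMSO 5:95) in 0.5% methylcellulose, 0.2 mL. Von Frey paw withdrawal threshold on both hindpaws. Mean ± SD; two-way ANOVA with Dunnett's test.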

Mus musculus [14] = assay: Anti-asthmatic activity against OVA/Aspergillus-sensitized protease-mediated C57BL/6J mouse model allergic asthma assessed as reduction in airway eosinophilia in BAL fluid at 10 mg/kg,ip followed by 0.5 hrs OVA challenge and measured after 48 hrs; format: functional, organism-based; conditions: time 48.5 hrs
Mus musculus [15] = assay: Anti-asthmatic activity against OVA/Aspergillus-sensitized protease-mediated C57BL/6J mouse model allergic asthma assessed as reduction in lymphocytes in BAL fluid at 10 mg/kg,ip followed by 0.5 hrs OVA challenge and measured after 48 hrs; format: functional, organism-based; conditions: time 48.5 hrs
Mus musculus [16] = assay: Anti-asthmatic activity against OVA/Aspergillus-sensitized protease-mediated C57BL/6J mouse model allergic asthma assessed as reduction in macrophages in BAL fluid at 10 mg/kg,ip followed by 0.5 hrs OVA challenge and measured after 48 hrs; format: functional, organism-based; conditions: time 48.5 hrs
[17] = Intraperitoneal bioavailability in Wistar rat at 3 mg/kg and measured upto 24 hrs; conditions: in vivo, ip

Cytochrome P450 2D6, sequence (P10635 whole entry): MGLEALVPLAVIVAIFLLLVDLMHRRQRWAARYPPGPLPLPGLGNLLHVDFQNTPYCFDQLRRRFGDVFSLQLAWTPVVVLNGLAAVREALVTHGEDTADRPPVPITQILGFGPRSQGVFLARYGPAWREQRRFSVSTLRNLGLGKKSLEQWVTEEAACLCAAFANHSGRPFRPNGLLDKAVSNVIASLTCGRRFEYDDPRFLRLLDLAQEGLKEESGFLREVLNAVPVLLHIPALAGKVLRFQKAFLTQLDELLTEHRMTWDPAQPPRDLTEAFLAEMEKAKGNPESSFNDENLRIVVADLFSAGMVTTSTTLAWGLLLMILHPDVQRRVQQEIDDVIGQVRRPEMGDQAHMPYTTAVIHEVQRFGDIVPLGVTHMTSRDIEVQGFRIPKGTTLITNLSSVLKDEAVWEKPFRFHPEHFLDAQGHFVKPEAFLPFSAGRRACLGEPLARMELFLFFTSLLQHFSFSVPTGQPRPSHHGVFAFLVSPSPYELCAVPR
Cytochrome P450 2C9, sequence (P11712 whole entry): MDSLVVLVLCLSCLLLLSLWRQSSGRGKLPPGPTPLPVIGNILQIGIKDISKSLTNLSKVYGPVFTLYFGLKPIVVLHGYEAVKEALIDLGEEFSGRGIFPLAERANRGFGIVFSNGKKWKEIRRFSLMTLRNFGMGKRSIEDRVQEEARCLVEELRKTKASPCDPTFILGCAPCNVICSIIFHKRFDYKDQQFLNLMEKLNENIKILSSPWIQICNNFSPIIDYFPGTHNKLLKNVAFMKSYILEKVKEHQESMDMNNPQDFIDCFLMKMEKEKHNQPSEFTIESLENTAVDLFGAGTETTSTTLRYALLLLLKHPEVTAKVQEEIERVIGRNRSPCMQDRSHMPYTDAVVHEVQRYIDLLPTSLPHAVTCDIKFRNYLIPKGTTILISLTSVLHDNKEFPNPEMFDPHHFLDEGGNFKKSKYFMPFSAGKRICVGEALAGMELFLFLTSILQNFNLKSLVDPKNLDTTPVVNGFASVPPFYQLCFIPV
Cytochrome P450 2C19, sequence (P33261 whole entry): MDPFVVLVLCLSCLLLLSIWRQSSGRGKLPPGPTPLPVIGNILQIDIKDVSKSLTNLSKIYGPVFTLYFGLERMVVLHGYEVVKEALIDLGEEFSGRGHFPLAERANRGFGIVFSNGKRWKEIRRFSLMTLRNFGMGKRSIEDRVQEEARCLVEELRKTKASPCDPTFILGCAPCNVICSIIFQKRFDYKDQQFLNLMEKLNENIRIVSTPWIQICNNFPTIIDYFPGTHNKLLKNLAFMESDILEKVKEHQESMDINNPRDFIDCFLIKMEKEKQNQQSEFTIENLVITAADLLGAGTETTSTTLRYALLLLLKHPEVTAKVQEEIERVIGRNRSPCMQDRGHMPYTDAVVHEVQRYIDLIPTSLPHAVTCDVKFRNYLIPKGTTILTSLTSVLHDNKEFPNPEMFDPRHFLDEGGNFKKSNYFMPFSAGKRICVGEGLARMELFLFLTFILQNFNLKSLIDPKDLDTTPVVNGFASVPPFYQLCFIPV
Voltage-gated inwardly rectifying potassium channel KCNH2, sequence (Q12809 whole entry): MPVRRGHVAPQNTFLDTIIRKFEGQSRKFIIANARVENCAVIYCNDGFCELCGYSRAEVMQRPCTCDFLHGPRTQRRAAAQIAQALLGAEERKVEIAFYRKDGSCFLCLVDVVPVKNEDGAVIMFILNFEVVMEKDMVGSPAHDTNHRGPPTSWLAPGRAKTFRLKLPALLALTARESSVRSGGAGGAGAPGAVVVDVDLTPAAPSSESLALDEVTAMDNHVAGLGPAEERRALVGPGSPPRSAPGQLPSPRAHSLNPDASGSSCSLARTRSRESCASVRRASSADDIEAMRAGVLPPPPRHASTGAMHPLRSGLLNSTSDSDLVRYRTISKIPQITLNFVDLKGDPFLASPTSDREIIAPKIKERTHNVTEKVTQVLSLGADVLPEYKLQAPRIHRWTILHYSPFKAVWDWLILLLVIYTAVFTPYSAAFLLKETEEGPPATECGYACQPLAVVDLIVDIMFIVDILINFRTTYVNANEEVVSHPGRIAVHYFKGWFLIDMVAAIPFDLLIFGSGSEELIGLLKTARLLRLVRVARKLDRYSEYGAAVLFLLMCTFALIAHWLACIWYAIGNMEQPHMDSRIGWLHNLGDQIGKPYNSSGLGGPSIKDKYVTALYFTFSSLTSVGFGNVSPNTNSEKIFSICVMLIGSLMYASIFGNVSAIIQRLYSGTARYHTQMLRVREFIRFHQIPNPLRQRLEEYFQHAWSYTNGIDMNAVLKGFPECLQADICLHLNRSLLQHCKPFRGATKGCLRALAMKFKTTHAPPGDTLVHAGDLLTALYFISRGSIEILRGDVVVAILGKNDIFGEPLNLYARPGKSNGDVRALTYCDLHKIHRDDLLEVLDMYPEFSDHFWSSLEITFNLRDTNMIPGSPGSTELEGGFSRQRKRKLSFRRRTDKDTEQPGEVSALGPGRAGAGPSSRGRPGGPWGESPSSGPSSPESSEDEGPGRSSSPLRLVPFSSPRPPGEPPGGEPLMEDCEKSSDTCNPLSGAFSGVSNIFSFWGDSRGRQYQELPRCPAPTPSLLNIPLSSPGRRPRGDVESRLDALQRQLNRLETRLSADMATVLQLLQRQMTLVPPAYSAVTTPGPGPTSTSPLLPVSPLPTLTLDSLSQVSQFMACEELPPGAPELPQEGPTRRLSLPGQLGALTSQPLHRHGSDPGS
Cytochrome P450 3A4, sequence (P08684 whole entry): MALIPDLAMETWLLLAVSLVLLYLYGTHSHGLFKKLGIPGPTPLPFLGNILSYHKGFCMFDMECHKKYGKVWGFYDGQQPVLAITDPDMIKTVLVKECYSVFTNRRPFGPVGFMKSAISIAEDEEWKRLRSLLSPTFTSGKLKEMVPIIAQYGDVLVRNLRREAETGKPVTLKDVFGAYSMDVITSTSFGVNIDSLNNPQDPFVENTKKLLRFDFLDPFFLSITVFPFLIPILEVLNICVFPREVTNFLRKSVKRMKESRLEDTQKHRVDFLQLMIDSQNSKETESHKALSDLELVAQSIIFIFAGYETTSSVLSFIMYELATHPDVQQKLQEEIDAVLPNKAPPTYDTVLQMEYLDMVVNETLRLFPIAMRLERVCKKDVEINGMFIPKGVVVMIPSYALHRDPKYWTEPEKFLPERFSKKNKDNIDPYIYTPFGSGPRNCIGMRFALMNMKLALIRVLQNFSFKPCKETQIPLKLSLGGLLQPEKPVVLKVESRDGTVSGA

Compound: O=C(O)c1cc(-c2ccc([C@]3(O)[C@@H]4CNC[C@H]3C4)cc2)c2ccc(-c3ccc(C(F)(F)F)cc3)cc2c1
- IC50 (P2Y purinoceptor 14): 0.0048 µM
- Ki [1]: 6 µM
- Activity [2]: Non-Toxic
- t1/2 [3]: 3.01 h
- t1/2 [4]: 2.36 h
- Cmax [5]: 1300 nM
- Stability [6]: 93.3%
- Stability [7]: 69.8%
- IC50 (Cytochrome P450 2C9): > 30 µM
- IC50 (Cytochrome P450 2C19): > 30 µM
- IC50 (Cytochrome P450 2D6): > 30 µM
- IC50 (Cytochrome P450 3A4): > 30 µM
- Stability [8]: 100%
- t1/2 [9]: > 6.67 h
- IC50 [10]: > 30 µM
- IC50 (HepG2): 32.6 µM
- PPB [11]: 99.48%
- Activity (Mus musculus [12]): Active
- Activity (Mus musculus [13]): Active
- Activity (Mus musculus [14]): Active
- Activity (Mus musculus [15]): inactive
- Activity (Mus musculus [16]): inactive
- bioavailability [17]: 114%
